The source made the active and inactive calls. The calls are words filed in the database; no cut-off is given here.
Experiments:
Rattus norvegicus [1] = assay: Antifertility activity in rat at 5 mg/day administered for 7 days; format: functional, organism-based
In short: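 Rat antifertility test: 5 mg/rat/day given for 7 days to two female rats.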

Rattus norvegicus [2] = species: Rattus norvegicus; assay: CNS activity in rat assessed as gross behaviour; format: ADME, organism-based; conditions: in vivo

With `O=C1CCN(c2cccc(C(F)(F)F)c2)N1` as the compound, how does the Activity (Rattus norvegicus [1]) read?
Its Activity is “inactive”.

And the Activity (Rattus norvegicus [2])?
Its Activity is “Non-toxic”.

`O=C1CCN(c2cccc(Cl)c2)N1` was tested. Which Activity (Rattus norvegicus [1]) did it give?
Its Activity is “inactive”.

What about the Activity (Rattus norvegicus [2]) of the same compound?
The Activity was “Non-toxic”.

Which results are given for `CCOC(=O)CCCCCOC1=NN(c2cccc(OC)c2)CC1`?
Activity (Rattus norvegicus [1]): inactive; Activity (Rattus norvegicus [2]): Non-toxic

Which Activity (Rattus norvegicus [1]) does the source give for `COc1cccc(N2CCC(=O)N2)c1` here?
The Activity was “inactive”.

And the Activity (Rattus norvegicus [2])?
Its Activity is “Non-toxic”.

Which Activity (Rattus norvegicus [1]) does the source give for `COc1cccc(N2CCC(=O)N2CCCC(O)c2ccc(F)cc2)c1` (stereo not drawn) here?
Its Activity is “inactive”.

What about the Activity (Rattus norvegicus [2]) of the same compound?
Its Activity is “Non-toxic”.

For `CCOC(=O)COC1=NN(c2cccc(C(F)(F)F)c2)CC1`, which Activity (Rattus norvegicus [1]) is on record?
The Activity was “inactive”.

And the Activity (Rattus norvegicus [2])?
The Activity was “Non-toxic”.

How did the Activity (Rattus norvegicus [1]) turn out when `COc1cccc(N2CCC(=O)N2CCCC(=O)c2ccc(F)cc2)c1` was run?
The Activity was “inactive”.

And the Activity (Rattus norvegicus [2])?
The Activity was “Non-toxic”.

How did the Activity (Rattus norvegicus [1]) turn out when `CCCCOc1cccc(N2CCC(=O)N2)c1` was run?
Its Activity is “inactive”.

What about the Activity (Rattus norvegicus [2]) of the same compound?
Its Activity is “Non-toxic”.

For `CCOC(=O)COC1=NN(c2cccc(Cl)c2)CC1`, which Activity (Rattus norvegicus [1]) is on record?
Its Activity is “inactive”.

What about the Activity (Rattus norvegicus [2]) of the same compound?
The Activity was “Non-toxic”.
